Measured values reported in ChEMBL document CHEMBL1148382, “Synthesis and structure-activity relationship for a novel class of potent and selective carbamoyl-triazole based inhibitors of hormone sensitive lipase” (J Med Chem, 2004).

Columns and labels:
Acetylcholinesterase [1] = target: T1, Acetylcholinesterase (Homo sapiens, UniProt P22303); test: Inhibitory concentration against acetylcholinesterase
Cholinesterase = Cholinesterase (Homo sapiens, UniProt P06276); test: Inhibitory concentration against butyrylcholinesterase.
Hormone-sensitive lipase = target: T2, Hormone-sensitive lipase (Homo sapiens, UniProt Q05469); test: Inhibition of hormone sensitive lipase (HSL).
T2 sequence (Q05469 whole entry): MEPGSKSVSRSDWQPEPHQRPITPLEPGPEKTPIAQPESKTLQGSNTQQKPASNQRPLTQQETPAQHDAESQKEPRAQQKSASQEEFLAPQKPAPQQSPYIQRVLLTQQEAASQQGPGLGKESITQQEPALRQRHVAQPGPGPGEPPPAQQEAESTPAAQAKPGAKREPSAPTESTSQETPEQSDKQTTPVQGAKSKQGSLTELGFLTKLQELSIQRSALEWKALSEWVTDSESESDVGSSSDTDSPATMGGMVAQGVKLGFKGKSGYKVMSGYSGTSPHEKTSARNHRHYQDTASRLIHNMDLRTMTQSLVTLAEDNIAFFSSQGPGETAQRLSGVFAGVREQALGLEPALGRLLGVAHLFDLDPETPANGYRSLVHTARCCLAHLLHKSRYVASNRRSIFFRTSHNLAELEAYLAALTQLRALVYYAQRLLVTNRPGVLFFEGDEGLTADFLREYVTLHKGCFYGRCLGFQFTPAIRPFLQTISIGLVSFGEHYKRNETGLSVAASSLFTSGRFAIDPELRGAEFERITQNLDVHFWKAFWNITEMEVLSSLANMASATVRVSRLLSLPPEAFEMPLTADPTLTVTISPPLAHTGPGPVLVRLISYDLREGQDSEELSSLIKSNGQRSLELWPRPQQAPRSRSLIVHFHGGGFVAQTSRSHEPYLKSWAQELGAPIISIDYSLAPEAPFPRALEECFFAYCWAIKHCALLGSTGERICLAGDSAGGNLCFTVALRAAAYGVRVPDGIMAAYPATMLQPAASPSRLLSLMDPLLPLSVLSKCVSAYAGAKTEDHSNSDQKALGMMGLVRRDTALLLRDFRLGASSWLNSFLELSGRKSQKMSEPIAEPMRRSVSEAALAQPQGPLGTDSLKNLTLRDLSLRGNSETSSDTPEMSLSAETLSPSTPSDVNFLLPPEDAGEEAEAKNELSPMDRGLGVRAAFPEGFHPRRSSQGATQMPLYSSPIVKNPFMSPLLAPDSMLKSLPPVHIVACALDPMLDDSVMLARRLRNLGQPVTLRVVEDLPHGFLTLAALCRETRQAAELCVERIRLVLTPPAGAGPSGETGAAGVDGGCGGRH

[2] = target: T3, Hepatic triacylglycerol lipase (Homo sapiens, UniProt P11150); test: Compound was tested to inhibit hepatic lipase (HL)
T3 sequence (P11150 whole entry): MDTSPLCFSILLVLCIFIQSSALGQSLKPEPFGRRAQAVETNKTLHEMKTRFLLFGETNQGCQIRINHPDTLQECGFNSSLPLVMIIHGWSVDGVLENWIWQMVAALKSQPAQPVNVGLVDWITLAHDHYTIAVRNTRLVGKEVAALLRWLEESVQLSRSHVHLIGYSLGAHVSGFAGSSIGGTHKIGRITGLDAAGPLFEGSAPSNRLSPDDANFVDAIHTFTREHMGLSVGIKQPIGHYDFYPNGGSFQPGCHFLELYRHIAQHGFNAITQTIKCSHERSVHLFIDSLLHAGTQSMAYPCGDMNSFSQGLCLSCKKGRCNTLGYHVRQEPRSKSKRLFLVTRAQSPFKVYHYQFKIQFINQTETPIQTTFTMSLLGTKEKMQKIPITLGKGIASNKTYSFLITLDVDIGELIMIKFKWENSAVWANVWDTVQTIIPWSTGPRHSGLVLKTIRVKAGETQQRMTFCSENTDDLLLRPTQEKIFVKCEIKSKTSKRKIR
How it was run: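 Emulsion assay with a fluorochrome (NBD)-labeled triacylglyceride in phosphatidylcholine/phosphatidylinositol 3:1 micelles, diluted in PED-BSA buffer pH 7.0. HL (1 μg/mL) and inhibitor in DOC buffer (10 mM TRIS-HCl pH 8.5, 5 mM deoxycholate) preincubated 70 min at 25 °C, then added with NaCl and TRIS pH 8.5. Fluorescence (ex 450/em 545 nm) read at 0 and 120 min, 37 °C. Inhibitor top concentration 100 μM, six 5-fold dilutions, duplicates; sigmoidal variable-slope IC50 fit.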

[3] = target: T4, Pancreatic triacylglycerol lipase (Homo sapiens, UniProt P16233); test: Compound was tested to inhibit pancreatic lipase (PL)
T4 sequence (P16233 whole entry): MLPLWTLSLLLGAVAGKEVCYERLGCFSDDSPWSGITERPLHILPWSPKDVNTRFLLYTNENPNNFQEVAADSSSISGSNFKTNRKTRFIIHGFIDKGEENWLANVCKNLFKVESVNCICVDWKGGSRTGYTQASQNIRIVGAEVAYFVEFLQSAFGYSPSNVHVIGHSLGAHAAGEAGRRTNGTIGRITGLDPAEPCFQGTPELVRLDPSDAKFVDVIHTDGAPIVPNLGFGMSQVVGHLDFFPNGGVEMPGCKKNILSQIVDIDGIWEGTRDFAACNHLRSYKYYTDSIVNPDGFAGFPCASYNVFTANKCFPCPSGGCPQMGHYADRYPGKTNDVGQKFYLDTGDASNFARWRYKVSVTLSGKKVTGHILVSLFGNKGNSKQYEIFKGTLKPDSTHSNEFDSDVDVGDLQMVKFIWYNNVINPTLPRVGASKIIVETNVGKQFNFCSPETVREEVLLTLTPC
How it was run: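 PL (1 μg/mL) plus colipase (5 μg/mL) preincubated with inhibitor 40 min at 25 °C. Then combined with TRIS buffer pH 8.0 (NaCl, 1 mM NaTDC) and labeled triacylglyceride emulsion prepared in TRIS pH 8.0 with 8 mM NaTDC, 0.3 M NaCl, 2 mM CaCl2. Fluorescence (ex 450/em 545 nm) read at 0 and 60 min, 37 °C. Six concentrations from 100 μM in 5-fold steps, duplicates; sigmoidal IC50 fit.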

[4] = target: Lipoprotein lipase (Bos taurus) (UniProt P11151); test: Compound was tested to inhibit lipoprotein lipase (LPL)
Acetylcholinesterase [5] = target: T1, Acetylcholinesterase; test: Inhibitory concentration against acetylcholinesterase; non classical inhibitor, maximum HSL inhibition of […]%

T1 sequence (P22303 whole entry): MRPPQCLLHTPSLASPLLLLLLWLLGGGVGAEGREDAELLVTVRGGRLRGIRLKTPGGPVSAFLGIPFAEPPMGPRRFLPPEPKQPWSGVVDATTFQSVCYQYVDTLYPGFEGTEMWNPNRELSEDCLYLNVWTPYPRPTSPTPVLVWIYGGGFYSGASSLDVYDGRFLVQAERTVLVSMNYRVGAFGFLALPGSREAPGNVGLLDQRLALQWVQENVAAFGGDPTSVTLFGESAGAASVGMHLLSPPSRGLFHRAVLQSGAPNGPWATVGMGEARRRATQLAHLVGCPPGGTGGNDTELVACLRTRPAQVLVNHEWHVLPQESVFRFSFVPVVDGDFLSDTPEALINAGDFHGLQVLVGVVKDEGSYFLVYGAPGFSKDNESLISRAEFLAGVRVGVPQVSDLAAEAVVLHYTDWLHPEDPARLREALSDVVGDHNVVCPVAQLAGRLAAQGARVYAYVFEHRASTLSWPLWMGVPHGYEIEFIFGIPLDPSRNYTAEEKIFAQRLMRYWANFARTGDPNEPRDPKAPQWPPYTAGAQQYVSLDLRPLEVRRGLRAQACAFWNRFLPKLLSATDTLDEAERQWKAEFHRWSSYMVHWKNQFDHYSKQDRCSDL
Lipoprotein lipase (Bos taurus), sequence (P11151 whole entry, looked up): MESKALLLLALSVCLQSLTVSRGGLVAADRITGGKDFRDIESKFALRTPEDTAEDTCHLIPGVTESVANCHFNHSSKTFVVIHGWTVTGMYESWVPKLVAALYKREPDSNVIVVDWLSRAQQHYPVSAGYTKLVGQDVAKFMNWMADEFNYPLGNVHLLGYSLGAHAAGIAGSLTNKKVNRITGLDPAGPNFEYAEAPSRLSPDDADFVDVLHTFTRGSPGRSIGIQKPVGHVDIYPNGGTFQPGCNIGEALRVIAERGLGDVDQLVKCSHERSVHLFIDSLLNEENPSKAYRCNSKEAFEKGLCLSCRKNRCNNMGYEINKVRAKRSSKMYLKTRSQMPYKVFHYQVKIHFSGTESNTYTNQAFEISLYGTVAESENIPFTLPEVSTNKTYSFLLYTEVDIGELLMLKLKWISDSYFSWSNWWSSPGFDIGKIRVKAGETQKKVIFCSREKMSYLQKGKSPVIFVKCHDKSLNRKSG
Cholinesterase, sequence (P06276 whole entry): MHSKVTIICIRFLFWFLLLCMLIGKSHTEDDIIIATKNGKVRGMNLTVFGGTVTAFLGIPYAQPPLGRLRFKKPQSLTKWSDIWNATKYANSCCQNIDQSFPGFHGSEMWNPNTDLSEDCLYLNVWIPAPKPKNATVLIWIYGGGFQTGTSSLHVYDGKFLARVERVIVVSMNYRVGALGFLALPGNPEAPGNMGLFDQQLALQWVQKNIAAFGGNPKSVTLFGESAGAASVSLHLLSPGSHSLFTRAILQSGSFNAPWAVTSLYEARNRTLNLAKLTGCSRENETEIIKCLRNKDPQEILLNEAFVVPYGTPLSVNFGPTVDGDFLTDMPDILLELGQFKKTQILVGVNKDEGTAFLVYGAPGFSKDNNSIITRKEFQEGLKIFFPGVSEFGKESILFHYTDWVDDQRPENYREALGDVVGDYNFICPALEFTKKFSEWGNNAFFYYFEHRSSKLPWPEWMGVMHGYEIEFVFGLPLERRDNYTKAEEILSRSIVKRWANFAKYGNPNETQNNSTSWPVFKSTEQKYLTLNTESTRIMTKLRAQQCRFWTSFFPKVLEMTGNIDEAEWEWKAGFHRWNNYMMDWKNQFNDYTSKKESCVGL

Row | SMILES | IC50 (Acetylcholinesterase [1]) [nM] | IC50 (Cholinesterase) [nM] | IC50 (Hormone-sensitive lipase) [nM] | IC50 [2] [nM] | IC50 [3] [nM] | IC50 [4] [nM] | IC50 (Acetylcholinesterase [5])
1 | Cc1c(C(C)C)c(=O)on1C(=O)N1CCC[C@H](C)C1 | 17000 | > 50000 | 170 | > 50000 | > 50000 | > 50000 | 
2 | CSc1nc(-c2ccc(Cl)cc2)nn1C(=O)N(C)C | 100 | < 10 | 20 |  |  |  | 
3 | CSc1nc(-c2ccc(C)cc2)nn1C(=O)N(C)c1ccccc1 | 2400 |  | 100 |  |  |  | 
4 | CSc1nc(-c2ccc(OC(F)(F)F)cc2)nn1C(=O)N(C)C | 800 | 200 | 100 |  |  |  | 
5 | O=C(N1CCCCC1)n1nc(-c2ccc(Cl)cc2)nc1SCC(F)(F)F | 300 | 1000 | 400 |  |  |  | 
6 | CSc1nc(-c2ccc(Cl)cc2)nn1C(=O)N1CCOCC1 | > 50000 | 14000 | 2000 |  |  |  | 
7 | CSc1nc(-c2ccc(Cl)cc2)nn1C(=O)N1CCCCC1 | 26 | 900 | 100 |  |  |  | 
8 | CSc1nc(-c2ccc(C)cc2)nn1C(=O)N1CCOCC1 | > 50000 | 2000 | 4000 |  |  |  | 
9 | CSc1nc(-c2ccc(OC(F)(F)F)cc2)nn1C(=O)N(C)c1ccccc1 | > 50000 | > 50000 | 250 | > 50000 | > 50000 | > 50000 | 
10 | Cc1ccc(-c2nc(SCC(F)(F)F)n(C(=O)N(C)C)n2)cc1 | 200 | 460 | 600 |  |  |  | 
11 | CSc1nc(-c2ccc(Cl)cc2)nn1C(=O)N(C)c1ccccc1 | 1400 |  | 160 |  |  |  | 
12 | CN(C(=O)n1nc(-c2ccc(Cl)cc2)nc1SCC(F)(F)F)c1ccccc1 | > 50000 | > 50000 | 170 | > 50000 | > 50000 | > 50000 | 
13 | CSc1nc(-c2ccc(C)cc2)nn1C(=O)N(C)C | 800 | 200 | 30 |  |  |  | 
14 | CCCCCCSc1nc(-c2ccc(Cl)cc2)nn1C(=O)N(C)c1ccccc1 | > 50000 |  | 400 |  |  |  | 
15 | CCOc1nn(-c2cccc(OCc3ccccc3)c2)c(=O)o1 | 750 | 920 | 1100 | 15000 | > 10000 | > 10000 | 
16 | O=C(N1CCOCC1)n1nc(-c2ccc(Cl)cc2)nc1SCC(F)(F)F | > 50000 | > 50000 | 9000 |  |  |  | 

Row | SMILES | IC50 (Acetylcholinesterase [1]) [nM] | IC50 (Cholinesterase) [nM] | IC50 (Hormone-sensitive lipase) [nM] | IC50 [2] [nM] | IC50 [3] [nM] | IC50 [4] [nM] | IC50 (Acetylcholinesterase [5])
17 | CCCSc1nc(-c2ccc(Cl)cc2)nn1C(=O)N(C)C | 300 | 100 | 60 |  |  |  | 
18 | CCSc1nc(-c2ccc(OC)cc2)nn1C(=O)N(C)c1ccccc1 | 1100 |  | 300 |  |  |  | 
19 | CSc1nc(-c2ccc3ccccc3c2)nn1C(=O)N(C)C | 50 | 130 | 2000 |  |  |  | 
20 | CN(C(=O)n1nc(-c2ccc(Cl)cc2)nc1SCC1CC1)c1ccccc1 |  |  | 62 |  |  |  | Non classical inhibitor
21 | CCCCCCSc1nc(-c2ccc(Cl)cc2)nn1C(=O)N1CCCCC1 | < 10 | > 50000 | > 50000 |  |  |  | 
22 | CCCCCCSc1nc(-c2ccc(C)cc2)nn1C(=O)N(C)C | 200 | 300 | > 50000 |  |  |  | 
23 | O=C(N1CCCCC1)n1nc(-c2ccc(Cl)cc2)nc1SCC1CC1 | 100 | 900 | 200 |  |  |  | 
24 | CCSc1nc(-c2ccc(Cl)cc2)nn1C(=O)N(C)C | 56 | 50 | 210 |  |  |  | 
25 | COc1ccc(-c2nc(SC)n(C(=O)N(C)C)n2)cc1 | 800 | 410 | 900 |  |  |  | 
26 | CCCCCCSc1nc(-c2ccc(C)cc2)nn1C(=O)N(C)c1ccccc1 | > 50000 |  | 700 |  |  |  | 
27 | CCCCCCSc1nc(-c2ccc(Cl)cc2)nn1C(=O)N1CCOCC1 | > 50000 | > 50000 | > 50000 |  |  |  | 
28 | CSc1nc(-c2ccc(C(F)(F)F)cc2)nn1C(=O)N(C)C | 500 | 100 | 100 |  |  |  | 
29 | CSc1nc(-c2ccc(-c3ccccc3)cc2)nn1C(=O)N(C)C | 560 | 230 | 1500 |  |  |  | 
30 | COc1nn(-c2ccc(NC(=O)c3ccc(C(C)(C)C)cc3)cc2)c(=O)o1 | > 50000 | > 50000 | 23 | 1800 | > 10000 | 200 | 
31 | CSc1nc(/C=C/c2ccccc2)nn1C(=O)N(C)C | < 10 | 370 | > 50000 |  |  |  | 
32 | CCSc1nc(-c2ccc(OC)cc2)nn1C(=O)N1CCOCC1 | > 50000 | 4000 | 9000 |  |  |  | 
